# DDE Tn7 FP inh: inhibitors of Tn7 peptide binding to human fibrin DD(E); 0.13% of 370,000 active; inhibition, % at 8.3 µM; P02675; FP displacement of FITC-Tn7 peptide from fibrin DD(E); 0% = median of compound wells per plate;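 active means inhibition above the mean of compounds falling within the control limits plus 3 SD of them, cut at about 14% in these data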
#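 assay system = human clot-derived fibrin DD(E) complex | quantity = Fibrin-DD(E) at 2 µM final | timing = 10 min preincubation, 3 h with tracer, room temperature | signal = fluorescence polarization | measure = percent inhibition | benchmarks = high control wells with 10 µM unlabelled Aha-Tn7 peptide (full inhibition) | replicates = singlicate testing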
# HTRA1 inh: inhibitors of human serine peptidase HTRA1 | recombinant HTRA1, FP-rhodamine activity-based probe, fluorescence polarization | 0.5% of 340,000 active | inhibition, % at 5.96 µM | AID 504803; in the data active means inhibition above about 36%
# Target sequence (Q92743 whole entry, looked up): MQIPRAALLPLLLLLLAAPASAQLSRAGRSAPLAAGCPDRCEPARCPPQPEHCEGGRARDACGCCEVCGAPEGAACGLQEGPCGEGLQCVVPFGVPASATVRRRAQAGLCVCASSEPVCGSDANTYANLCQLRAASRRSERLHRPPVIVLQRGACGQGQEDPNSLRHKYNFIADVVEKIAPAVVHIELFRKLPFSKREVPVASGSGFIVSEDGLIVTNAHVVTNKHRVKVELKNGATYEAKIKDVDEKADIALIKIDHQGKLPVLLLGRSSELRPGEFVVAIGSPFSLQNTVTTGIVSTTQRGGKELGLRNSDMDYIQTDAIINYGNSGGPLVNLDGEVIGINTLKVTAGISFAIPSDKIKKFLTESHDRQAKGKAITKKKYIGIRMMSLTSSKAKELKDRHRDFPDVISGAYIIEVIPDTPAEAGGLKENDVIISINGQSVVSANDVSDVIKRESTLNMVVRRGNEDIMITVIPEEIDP
# TCR CD3 inh: blocks the human TCR-CD3 interaction; TAMRA-labeled TCR probe fluorescence, biochemical; inhibition, % at 9.4 µM; 0.37% of 360,000 active; AID 651800;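 further: recombinant mutant TCR 2C K166C tagged with TAMRA read by polarization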
# SIAE primary: blocks human sialic acid acetylesterase | Q9HAT2 | inhibition, % at 9.66 µM | SIAE FP-Rh probe binding, fluorescence polarization | 0.69% of 370,000 active | AID 1053197;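 active means inhibition above a cutoff: mean of compounds within the control limits plus 3 SD of those, cut at about 17% in these data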
# Tn6 DDE FP: DD(E)-Tn6 binding inhibition, primary FP screen. P02675. Fibrin DD(E) TRITC-Tn6 fluorescence polarization displacement. inhibition, % at 8.3 µM. 0.21% of 370,000 active. AID 720509;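 active means inhibition above a per-campaign cutoff: mean of compounds within control limits plus 3 SD, cut at about 15% in these data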
# mABHD4 FP: inhibitors of mouse ABHD4 | 0.54% of 370,000 active | Q8VD66 | purified mABHD4, FP-Rh probe fluorescence polarization | inhibition, % at 8.92 µM;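 active means inhibition exceeding the mean over every tested compound plus 3 SD, cut at about 30% in these data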
#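 Assay system: mouse ABHD4 enzyme, wild type / Also added: fluorescent activity-based probe FP-Rh / Doses: single nominal dose of 8.92 µM, 0.89% DMSO final / Timing: 45 min compound pre-incubation plus 60 min probe step, 25 °C / Signal: FP readout, ex 525 nm / em 598 nm / Control set: S159A mutant/DMSO as 100%, compound-well median as 0%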
# BSA probe FL: counter-screen for TCR-CD3 interaction inhibitors: BSA probe. shares compounds with TCR CD3 inh. TAMRA-labeled BSA probe fluorescence counterscreen. inhibition, % at 9.4 µM. 10% of 1,200 active. AID 652035; in the data active means inhibition above about 23%
# TCR-CD3 inh conf: TCR-CD3 interaction inhibition, confirmation; shares compounds with TCR CD3 inh; TAMRA-labeled TCR probe fluorescence binding assay; inhibition, % at 9.4 µM; 48% of 1,200 active; AID 652036
# Hits are given with their value; n = inactive; x = no result given; ! = not confirmed by another sample. Compounds with a hit are over-represented: about 1.8% of the library has one in this group of screens. Unless noted, no stated cut-off is given here; in the data, active means inhibition above about 19%; inactive means the rest.
SMILES,DDE Tn7 FP inh,HTRA1 inh,TCR CD3 inh,SIAE primary,Tn6 DDE FP,mABHD4 FP,BSA probe FL,TCR-CD3 inh conf
CC(C)C1O/C(=N/C(=O)Nc2ccc(Cl)c(Cl)c2)NC1=O (configuration not stated),n,n,35,n,n,n,n,n
CC(/C=C/c1ccc(N(C)C)cc1)=N/N=C1/NC(=O)CC(C(=O)Nc2ccc(Cl)cc2)S1 (configuration not stated),n,n,n,n,n,n,x,x
COc1ccc(Br)cc1CSC(=N)N,n,n,n,n,n,n,x,x
COc1ccc(C2(C)CC(C)(C)Nc3ccccc32)cc1 (configuration not stated),n,n,n,n,n,n,x,x
O=C1OC(Nc2ncccn2)c2ccccc21 (configuration not stated),n,n,n,n,n,n,x,x
O=C(CSc1nnc(-c2cccnc2)o1)Nc1cccc(Cl)c1,n,n,n,n,n,n,x,x
CN(C)c1ccc(/C=N\NC(=O)c2cccc(S(=O)(=O)N(C)C)c2)cc1,n,x,x,n,n,n,x,x
CCOc1ccc(C=NNc2ccc(S(=O)(=O)Nc3ccccc3C(=O)O)cc2[N+](=O)[O-])cc1OC,x,n,x,x,x,x,x,x
COc1ccc(-c2cn3c(C)c(C(=O)Nc4ccncc4)sc3n2)cc1,n,n,n,n,n,n,x,x
O=C(NC(C(=O)N/N=C/c1cc([N+](=O)[O-])ccc1O)c1n[nH]c(=O)c2ccccc12)c1ccccc1 (configuration not stated),n,n,29,n,n,n,n,38
CC(=O)Nc1ccc(C=NNc2ccc([N+](=O)[O-])cc2S(=O)(=O)Nc2ccccc2C(=O)O)cc1,n,n,n,n,n,n,x,x
COc1ccc(C(=O)N/N=C/c2c[nH]c3ccccc23)cc1,n,n,n,n,n,n,x,x
COc1ccc(CN(C)CC(=O)Nc2ccccc2C(=O)NC2CC2)cc1,n,n,n,n,n,n,x,x
CC1SC(=NC(=O)C(C)N2C(=O)c3ccccc3C2=O)NC1=O (configuration not stated),n,n,103.8,n,n,n,n,n
CCc1cc(Cl)c(OC)c(C(=O)NC[C@@H]2CCCN2CC)c1O,n,n,28.8!,n,n,n,n,n
Cc1ccc(S(=O)(=O)Nc2c(C)n(C)n(-c3ccccc3)c2=O)cc1C(=O)OC(C)C(=O)c1ccccc1 (configuration not stated),n,n,n,n,n,n,x,x
Cc1ccc(SCc2cc(=O)[nH]c(N3CCOCC3)n2)cc1,n,n,19.4,n,n,n,n,n
CC(C)c1[nH]nc2c1C(c1cccc(OC(=O)N3CCOCC3)c1)C(C#N)=C(N)O2 (configuration not stated),n,n,n,n,n,n,x,x
O=C(N/N=C/c1cc(Br)ccc1O)c1cccc(N2CCCC2=O)c1,n,n,29.5,n,n,n,n,25.9
O=C(N/N=C/c1cc([N+](=O)[O-])ccc1O)c1c[nH]c2ccccc12,n,n,21,n,n,n,n,n
COc1ccc(S(=O)(=O)N[C@H](C(=O)O)C(C)C)cc1,n,n,n,n,n,n,x,x
O=C(CCNC(=O)c1ccc(Br)cc1)NNC(=O)c1ccccc1O,n,n,23,n,n,n,n,20
Cc1ccc(-c2csc3nc4ccc(C(=O)NCCO)cc4c(=O)n23)cc1,n,n,n,n,n,n,x,x
CCOC(=O)N1C(=O)C[C@](Sc2ccc(OC)cc2)(C(=O)N2CCCC2)[C@H]1c1ccc(OC)cc1,n,x,x,n,n,n,x,x
CC[C@H](C(=O)Nc1ccccc1N1CCCC1)c1ccccc1,n,x,x,n,n,n,x,x
SMILES,DDE Tn7 FP inh,HTRA1 inh,TCR CD3 inh,SIAE primary,Tn6 DDE FP,mABHD4 FP,BSA probe FL,TCR-CD3 inh conf
CCCCn1c(N)c(N(CCOC)C(=O)c2cc(-c3ccco3)nc3ccccc23)c(=O)[nH]c1=O,n,n,21.8,n,n,n,n,n
CCCCOc1ccc(C(=O)NC2CCCCN(Cc3cccc(C(F)(F)F)c3)C2=O)cc1 (configuration not stated),n,x,x,n,n,n,x,x
CCCn1c(=O)c(C(=O)Nc2ncccc2O)c(O)c2ccccc21,n,n,21.8,n,n,n,n,21.4
CCCCCN1CCCCC(NC(=O)CSc2ccccc2)C1=O (configuration not stated),n,x,x,n,n,n,x,x
CC(=O)N1CCc2c1cccc2S(=O)(=O)NC(CC(C)C)C(=O)Nc1ccccc1C (configuration not stated),n,x,x,n,n,n,x,x
CC1OC(OCC2OC(Oc3c(-c4ccc(O)cc4)oc4cc(O)cc(O)c4c3=O)C(O)C(O)C2O)C(O)C(O)C1O (configuration not stated),n,n,21.1,n,n,n,n,n
c1ccc2c(c1)N=C(N1CCN(Cc3ccc4c(c3)OCO4)CC1)c1ccccc1S2,n,x,x,n,n,n,x,x
CCCCCCC(=O)n1ccc2ccc(-c3ccc4ccn(Cc5ccc(OC)cc5)c4c3)cc21,n,x,x,n,n,n,x,x
CN(Cc1ccccc1Cl)C(=O)CN1C(=O)C2(OCCCO2)c2ccccc21,n,x,x,n,n,n,x,x
Cc1ccc2c(c1)c1c3n2CCCNC3CCC1 (configuration not stated),n,n,n,n,n,n,x,x
COC(=O)c1cccc(/C=N/NC(N)=S)c1O,n,n,34,n,n,n,n,n
COc1ccccc1C(=O)NCCC(=O)NNC(=O)c1ccccc1O,n,n,45,n,n,n,n,30
CS(=O)(=O)N(Cc1ccc(C(=O)NN=C2CCCCCC2)cc1)c1ccccc1,n,n,33,n,n,n,n,n
O=C(N/N=C/c1ccc(F)cc1)c1cc(-c2ccco2)nc2ccccc12,n,n,30,n,n,n,n,23
C[C@H](O)[C@@H]1C(=O)N2CCc3c([nH]c4cccc(-c5ccccc5)c34)[C@@H]2C[C@@H]1N(C)C(=O)OCc1ccccc1,n,x,21.1,n,n,n,n,n
N[C@@H](Cc1ccc(O)c(O)c1)C(=O)O,n,n,74.9,n,n,n,n,32.4
Cc1cccc(-n2c(-c3ccccc3)c[nH]c2=S)c1C,n,n,n,n,n,n,x,x
CCOC(=O)c1c(C)[nH]c(C(=O)N/N=C/c2cc([N+](=O)[O-])ccc2O)c1C,n,n,21,n,n,n,n,41
Cc1ccc(NCc2ccccc2)cc1,n,n,n,n,n,n,x,x
Cc1cc(C(=O)NNC(=O)c2ccc(S(=O)(=O)N(C)C)cc2)c(C)o1,n,n,n,n,n,n,x,x
CCN(C(=O)CSc1nnc(-c2cccnc2)n1Cc1ccco1)c1ccccc1C,n,x,x,n,n,n,x,x

# Source: PubChem
